Data set [1] concerns the target Protein arginine N-methyltransferase 1 (Homo sapiens) (UniProt Q99873). As to the kind of experiment: Inhibition of His-tagged PRMT1 expressed in Escherichia coli BL21(DE3) cells assessed as residual activity using [14C]-S-adenosyl-L-methionine and histone H4 peptide at 100 uM after 8 mins by scintillation counting. The procedure, abridged: (§1)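 50 mM HEPES pH 8.0, 0.5 mM DTT, 1 mM EDTA, 50 mM NaCl, 30°C; 2 μM H4(1-20), 5 μM [14C]AdoMet, inhibitor preincubated 5 min, started with 0.05 μM enzyme, 8 min; P81 filter binding, scintillation.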

A short description of data set [2]: Cellular uptake in human HeLa cell nucleus after 6 hrs by bright field microscopic analysis. The class given is ADME, cell-based. The procedure, abridged:
(§2)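 HeLa cells seeded on coverglass overnight, treated with 0, 2 or 5 μM for 6 h (DMSO control), fixed 10 min in 4% paraformaldehyde at room temperature. Bright-field images under visible light; NIR fluorescence by confocal microscopy with 633 nm excitation and 715–785 nm long-pass emission.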

For data set [3], the system named is HeLa. As to the kind of experiment: Induction of apoptosis in human HeLa cells assessed as increase in sub-G1 peak at 2.5 to 5 uM after 48 hrs by propidium iodide staining-based flow cytometric analysis. The class given is functional, cell-based. The procedure, abridged:
(§3)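 HeLa cells (1 × 10^6, exponential growth) exposed to compound for 24 or 48 h; collected, fixed in ice-cold 70% ethanol, stored at 4°C, rinsed in PBS, stained with 40 μg/ml propidium iodide plus RNase A; DNA content by flow cytometry, cell-cycle subpopulations as percentages. Tested at 0.3, 1, 2.5 and 5 μM (24 h).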
(Flow cytometry measures light scatter and fluorescence of single cells or particles in a stream.)

Data set [4] relates to HeLa. In words: Cell cycle arrest in human HeLa cells assessed as accumulation at S phase at 1 uM after 24 hrs by propidium iodide staining-based flow cytometric analysis (reference value: 12.2%). It counts as functional. An outline of the steps:
as §3

Data set [5] deals with Protein arginine N-methyltransferase 6 (Homo sapiens, UniProt Q96LA8). In words: Inhibition of His6X-tagged PRMT6 expressed in Escherichia coli BL21(DE3) cells using [14C]-S-adenosyl-L-methionine and histone H3(1-31) peptide after 8 mins by scintillation counting.
Chain of Protein arginine N-methyltransferase 6 (Q96LA8 whole entry): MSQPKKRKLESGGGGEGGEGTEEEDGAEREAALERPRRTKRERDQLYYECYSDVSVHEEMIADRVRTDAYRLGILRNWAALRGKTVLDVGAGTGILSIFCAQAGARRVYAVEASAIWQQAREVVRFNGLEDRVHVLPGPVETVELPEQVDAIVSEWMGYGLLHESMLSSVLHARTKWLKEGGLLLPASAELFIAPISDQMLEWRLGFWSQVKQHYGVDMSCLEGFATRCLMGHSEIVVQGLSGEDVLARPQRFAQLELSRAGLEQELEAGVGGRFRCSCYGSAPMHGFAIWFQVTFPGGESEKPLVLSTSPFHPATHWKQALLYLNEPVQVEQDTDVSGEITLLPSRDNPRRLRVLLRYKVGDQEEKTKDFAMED
Data set [6] has as its target Protein arginine N-methyltransferase 1 (Homo sapiens) (UniProt Q99873). As to conditions: 4 uM.
Data set [7] is described as follows: Cellular uptake in human HeLa cell nucleus at 2 to 5 uM after 6 hrs by fluorescent microscopic analysis. The class given is ADME, cell-based. An outline of the steps: as §2
Data set [8] deals with HeLa. As to the kind of experiment: Cell cycle arrest in human HeLa cells assessed as accumulation at G2/M phase at 1 uM after 24 hrs by propidium iodide staining-based flow cytometric analysis (reference value: 29.2%). It counts as functional. The procedure, abridged: as §3
Data set [9] can be described thus: Cellular uptake in human HeLa cell cytoplasmic vesicles at 2 to 5 uM after 6 hrs by fluorescent microscopic analysis. It counts as ADME, cell-based. An outline of the steps:
as §2

Data set [10] has as its target Protein arginine N-methyltransferase 3 (Homo sapiens, UniProt O60678). In words: Inhibition of His6X-tagged PRMT3 expressed in Escherichia coli BL21(DE3) cells using [14C]-S-adenosyl-L-methionine and R4 peptide after 8 mins by scintillation counting.
In data set [11] the test system is HeLa. In words: Cell cycle arrest in human HeLa cells assessed as accumulation at G1 phase at 1 uM after 24 hrs by propidium iodide staining-based flow cytometric analysis (reference value: 57.2%). It counts as functional. The procedure, abridged:
as §3

Data set [12] is described as follows: Cellular uptake in human HeLa cell around nucleus at 2 to 5 uM after 6 hrs by fluorescent microscopic analysis. The class given is ADME, cell-based. The procedure, abridged:
as §2

Data set [13] has as its system HeLa. In words: Cell cycle arrest in human HeLa cells assessed as accumulation at S phase after 24 hrs by propidium iodide staining-based flow cytometric analysis (reference value: 12.2%). The class given is functional. An outline of the steps: as §3
The nature of data set [14]: Inhibition of His-tagged PRMT1 Y152A mutant expressed in Escherichia coli BL21(DE3) cells assessed as residual activity using [14C]-S-adenosyl-L-methionine and histone H4 peptide at 4 uM measured after 8 mins by scintillation counting. An outline of the steps:
as §1

Data set [15] deals with Protein arginine N-methyltransferase 5 (Homo sapiens, UniProt O14744). In words: Inhibition of His6X-tagged PRMT5 expressed in Escherichia coli BL21(DE3) cells using [14C]-S-adenosyl-L-methionine and histone H4 peptide after 8 mins by scintillation counting.
Chain of Protein arginine N-methyltransferase 5 (O14744 whole entry): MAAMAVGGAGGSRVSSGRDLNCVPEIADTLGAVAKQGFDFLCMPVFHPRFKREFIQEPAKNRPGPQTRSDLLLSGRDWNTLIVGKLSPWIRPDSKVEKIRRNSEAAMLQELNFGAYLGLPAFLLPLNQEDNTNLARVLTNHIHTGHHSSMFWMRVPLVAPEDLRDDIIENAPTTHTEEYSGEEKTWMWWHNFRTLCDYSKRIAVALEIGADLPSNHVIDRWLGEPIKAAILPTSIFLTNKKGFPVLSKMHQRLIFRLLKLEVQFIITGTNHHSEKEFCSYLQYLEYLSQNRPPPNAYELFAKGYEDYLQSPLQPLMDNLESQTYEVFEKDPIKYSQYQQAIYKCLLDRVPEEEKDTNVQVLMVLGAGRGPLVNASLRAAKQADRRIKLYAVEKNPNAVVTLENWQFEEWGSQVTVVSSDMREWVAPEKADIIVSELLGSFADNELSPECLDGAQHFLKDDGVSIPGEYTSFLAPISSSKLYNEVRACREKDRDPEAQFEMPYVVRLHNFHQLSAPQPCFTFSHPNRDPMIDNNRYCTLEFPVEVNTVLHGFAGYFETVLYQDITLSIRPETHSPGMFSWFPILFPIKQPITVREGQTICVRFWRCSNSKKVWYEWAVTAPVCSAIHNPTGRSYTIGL
Data set [16] is described as follows: Cellular uptake in human HeLa cell cytoplasmic vesicles at 2 to 5 uM after 6 hrs by bright field microscopic analysis. It counts as ADME, cell-based. An outline of the steps:
as §2

Active and inactive are the calls of the source. No cut-off for these calls is given here.

The term IC50 denotes the midpoint of a concentration-inhibition curve. Low values mean greater potency, high ones weaker potency. The term inhibition denotes the drop in the measured response relative to a control, in per cent.

Chain of Protein arginine N-methyltransferase 1 (Homo sapiens) (Q99873 whole entry, looked up): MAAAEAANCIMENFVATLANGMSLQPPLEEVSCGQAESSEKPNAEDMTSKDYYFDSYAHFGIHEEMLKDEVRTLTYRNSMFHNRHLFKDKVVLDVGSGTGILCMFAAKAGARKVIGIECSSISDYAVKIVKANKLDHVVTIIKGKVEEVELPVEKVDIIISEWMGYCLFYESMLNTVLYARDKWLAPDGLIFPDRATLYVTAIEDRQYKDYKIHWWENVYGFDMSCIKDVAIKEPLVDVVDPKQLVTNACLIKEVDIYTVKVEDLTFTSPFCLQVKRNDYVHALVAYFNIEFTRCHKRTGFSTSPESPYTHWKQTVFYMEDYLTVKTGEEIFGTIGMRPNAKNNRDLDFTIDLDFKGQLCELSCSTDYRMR
Chain of Protein arginine N-methyltransferase 3 (O60678 whole entry): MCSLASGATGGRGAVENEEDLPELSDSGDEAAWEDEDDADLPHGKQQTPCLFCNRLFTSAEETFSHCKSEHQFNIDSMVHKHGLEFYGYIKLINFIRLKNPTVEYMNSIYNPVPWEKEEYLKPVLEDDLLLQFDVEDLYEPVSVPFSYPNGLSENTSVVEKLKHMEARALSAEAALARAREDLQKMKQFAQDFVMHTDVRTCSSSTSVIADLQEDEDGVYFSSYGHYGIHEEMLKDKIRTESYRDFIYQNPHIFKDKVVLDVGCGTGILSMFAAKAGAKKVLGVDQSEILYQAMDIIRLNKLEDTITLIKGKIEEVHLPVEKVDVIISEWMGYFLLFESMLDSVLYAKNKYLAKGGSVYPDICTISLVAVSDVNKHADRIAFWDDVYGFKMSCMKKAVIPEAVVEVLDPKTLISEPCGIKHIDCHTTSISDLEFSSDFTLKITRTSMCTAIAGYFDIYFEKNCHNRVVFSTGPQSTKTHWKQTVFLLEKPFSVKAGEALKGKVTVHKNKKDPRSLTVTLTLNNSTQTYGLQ

As for `COc1ccc2c(c1)C(C)(C)C(/C=C/C=C/C=C1\N(C)c3ccc(OC)cc3C1(C)C)=[N+]2C`, the Activity in [1] is 95%.

Consider `CN1\C(=C/C=C(Cl)/C=C/C2=[N+](C)c3ccccc3C2(C)C)C(C)(C)c2ccccc21`, for which the Activity in data set [1] was found to be 80%.

Turning to `CCn1/c(=C\C=C\C2=[N+](CC)c3cccc4cccc2c34)c2cccc3cccc1c32.[I-]`, the Drug uptake entry is given as “Dose-dependent effect” in [2]; “Active” in data set [7]; “Active” in [9]; “Active” in data set [12]; “Active” in [16]. For the same compound, the outcome with HeLa [3] and in the data set with HeLa [13] was Active. Also, the Activity in the data set with HeLa [4] amounted to 56.5%; with HeLa [8], 13.9%; in the data set with HeLa [11] it was 23.6%. Besides, the half-maximal inhibitory concentration (IC50) in data set [5] came to 12.6 µM; in [10], 8.3 µM; in data set [15], 9.1 µM. Besides, the inhibition in [6] came to 92%. In [14], the inhibition result is “Active”.

Source of the values: ChEMBL document CHEMBL2046392, “Synthesis and evaluation of carbocyanine dyes as PRMT inhibitors and imaging agents” (Eur J Med Chem, 2012).
